PfG6PD inh = PfG6PD enzyme inhibitors, primary screen, biochemical, fluorescence intensity, uHTS; PfGluPho enzyme, NADPH resazurin-diaphorase fluorescence; inhibition, % at 20 µM; actives 0.78% (n = 350,000);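 active means inhibition reaching at least a set limit at 20 µM in the primary screen, cut at about 59% in these data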
HKDC1 inh = HKDC1 hexokinase inhibitors, primary screen, biochemical, fluorescence, uHTS | Q2TB90 | recombinant HKDC1, G6PDH/diaphorase resazurin coupled fluorescence | inhibition, % at 20 µM | actives 0.16% (n = 340,000);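 active means inhibition above about 35% when tested at 20 µM, limit read from the data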
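Material – in-house recombinant HK5 (HKDC1) enzyme · Quantity – HKDC1 at 5 µg/mL · Buffer or medium – pH 8.0 Tris buffer with 10 mM MgCl2 · Reagent – glucose with 1 mM ATP · Dosing – single 20 µM dose · Times – reaction time 90 min, room temperature, protected from light · Technique – resorufin fluorescence at 613 nm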
APOBEC3G inh = APOBEC3G DNA deaminase inhibitors, primary screen, biochemical, fluorescence, single-stranded DNA substrate, uHTS | DNA dC->dU-editing enzyme APOBEC-3G (Homo sapiens), Q9HC16 | AID 493012, 2011 | recombinant A3G, ssDNA deamination FAM/TAMRA fluorescence | actives 0.28% (n = 330,000) | inhibition, % at 20 µM;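 active means inhibition of at least 40% at 20 µM, with no more than 30% in the related APOBEC3A deaminase screen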
UBC9 SUMO inh = inhibitors of in vitro SUMOylation cascade, primary screen, biochemical, HTRF, uHTS; inhibition, % at 35 µM; actives 0.36% (n = 290,000); AID 2006, 2009; HTRF SUMOylation assay, SAE1/SAE2 + UBC9; in the data active means inhibition above about 50%, passing the limit was not always enough
A3A deaminase = APOBEC3A ssDNA deaminase inhibitors, primary screen, selectivity assay for APOBEC3G inhibitor project, biochemical, FAM/TAMRA oligo cleavage fluorescence; DNA dC->dU-editing enzyme APOBEC-3A (Homo sapiens), P31941; recombinant A3A, FAM/TAMRA ssDNA deamination fluorescence; inhibition, % at 20 µM; actives 0.41% (n = 330,000); AID 493011, 2011;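 active means at least 40% inhibition at 20 µM here, with at most 30% in a related deaminase screen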
PfM18AAP inh-1 = PfM18AAP inhibitors, malaria aminopeptidase, primary screen, biochemical, QFRET, recombinant enzyme; inhibition, % at 7.35 µM; AID 1822, 2009; actives 1.2% (n = 290,000); M18 aspartyl aminopeptidase (Plasmodium falciparum 3D7); H-Glu-NHMec fluorogenic cleavage;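 active means inhibition above the campaign mean inhibition over all tested compounds plus 3 SD, cut at about 28% in these data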
PfM18AAP inh-2 = PfM18AAP inhibitors, malaria aminopeptidase, confirmation, biochemical, QFRET, recombinant enzyme, triplicate. shares compounds with PfM18AAP inh-1. H-Glu-NHMec fluorogenic cleavage. inhibition, % at 7.35 µM. actives 28% (n = 2,400). AID 2170, 2009;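 active means mean inhibition over replicate wells above the hit cutoff set for the earlier primary screen, cut at about 29% in these data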
CTSL1 confirm = cathepsin L1 inhibitors, retest, confirmation, counter-screen for PFM18AAP inhibitor project, biochemical, QFRET, triplicate | 2,400 tested, under 10 active | purified cathepsin L1, Z-Leu-Arg-MCA fluorescence | shares compounds with PfM18AAP inh-1 | inhibition, % at 5.96 µM;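 active means average inhibition across replicates above the hit cutoff set in the earlier primary screen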
Target sequence (P07711 whole entry, looked up): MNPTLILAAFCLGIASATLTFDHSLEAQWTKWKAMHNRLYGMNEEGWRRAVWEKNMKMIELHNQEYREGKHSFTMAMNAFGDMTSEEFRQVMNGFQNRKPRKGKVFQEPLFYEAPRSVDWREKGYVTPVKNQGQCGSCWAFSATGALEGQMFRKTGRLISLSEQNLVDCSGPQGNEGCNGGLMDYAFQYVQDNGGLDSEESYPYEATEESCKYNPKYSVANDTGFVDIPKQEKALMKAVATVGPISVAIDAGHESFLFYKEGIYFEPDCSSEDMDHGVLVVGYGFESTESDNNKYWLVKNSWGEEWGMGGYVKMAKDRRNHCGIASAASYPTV
A3G conf = APOBEC3G deaminase inhibitor retest, confirmation, biochemical, fluorescence, single-stranded DNA substrate, single concentration; shares compounds with APOBEC3G inh; recombinant A3G ssDNA deaminase, UDG/FAM-TAMRA fluorescence; inhibition, % at 20 µM; actives 72% (n = 890);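 active means inhibition reaching a set limit in any replicate at 20 µM, the limit being 80% of the first screen's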
UDG ctr A3G = E. coli UDG inhibitors, confirmation, counter-screen for APOBEC3G inhibitor project, biochemical, single concentration, fluorescence, FAM/TAMRA oligo; 710 tested, under 10 active; UDG counterscreen; inhibition, % at 20 µM; shares compounds with APOBEC3G inh;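 active means compounds giving 40% or more inhibition at 20 µM in any one of the three replicates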;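 further: inhibitors lower the FAM signal released by uracil excision and alkaline cleavage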
Target sequence (P12295 whole entry, looked up): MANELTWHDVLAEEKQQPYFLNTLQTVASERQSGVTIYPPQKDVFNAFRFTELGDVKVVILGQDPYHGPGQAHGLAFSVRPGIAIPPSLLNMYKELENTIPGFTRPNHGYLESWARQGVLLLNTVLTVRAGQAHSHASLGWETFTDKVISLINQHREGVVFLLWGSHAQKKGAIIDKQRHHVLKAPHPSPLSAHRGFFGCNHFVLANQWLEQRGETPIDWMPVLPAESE
PfGluPho conf = PfG6PD inhibitors, hit retest, confirmation, biochemical, fluorescence intensity, single concentration | recombinant PfGluPho, NADPH-diaphorase-resazurin fluorescence | shares compounds with PfG6PD inh | actives 34% (n = 2,400) | AID 504753, 2011 | inhibition, % at 20 µM;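 active means inhibition of at least 50% at 20 µM in any single replicate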
Diaphorase 10uM = diaphorase inhibitors and chemical oxidizers, confirmation, counter-screen for P. falciparum G6PD inhibitor project, biochemical, fluorescence intensity, 10 µM NADPH; shares compounds with PfG6PD inh; diaphorase-coupled resazurin reduction, NADPH 10 uM; inhibition, % at 20 µM; actives 39% (n = 820);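 active means average inhibition reaching 50% or more with the compound at 20 µM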;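 further: resorufin red fluorescence formed as diaphorase reduces resazurin using NADPH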
Diaphorase 30uM = diaphorase inhibitors and chemical oxidizers, confirmation, counter-screen for P. falciparum G6PD inhibitor project, biochemical, fluorescence intensity, 30 µM NADPH; AID 504863, 2011; shares compounds with PfG6PD inh; actives 29% (n = 820); inhibition, % at 20 µM; Diaphorase/resazurin coupled assay, resorufin fluorescence;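 active means inhibition averaging 50% or more, tested at 20 µM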
Numbers stand for hits; n = inactive; x = no result given. A selection: hits, their analogues and other compounds. The true share with any hit is near 2.4%.

SMILES	PfG6PD inh	HKDC1 inh	APOBEC3G inh	UBC9 SUMO inh	A3A deaminase	PfM18AAP inh-1	PfM18AAP inh-2	CTSL1 confirm	PfGluPho conf	Diaphorase 10uM	Diaphorase 30uM	others
O=C(Cc1ccc(NS(=O)(=O)c2ccc(Cl)c(Cl)c2)cc1)NCCN1CCOCC1	n	n	n	x	n	x	x	x	x	x	x
O=C(CCCCCn1c(=S)[nH]c2ccc(N3CCOCC3)cc2c1=O)NCc1ccc2c(c1)OCO2	n	n	n	n	n	n	x	x	x	x	x
Cc1ccc(/C=N/Nc2ccc(Cl)nn2)cc1	n	n	n	n	n	n	x	x	x	x	x
O=C(COC(=O)c1cnccn1)c1ccc([N+](=O)[O-])cc1	79	n	n	n	n	40	n	n	68	n	n
CC(C)OCCCNC(=S)Nc1ccc(S(N)(=O)=O)cc1	61	n	n	n	n	49	n	n	n	x	x
CCn1c(=O)n(CC)c2cc(N3CCCC3)c(NC(=O)c3ccc(F)cc3)cc21	78	n	n	n	n	35	n	n	n	x	x
O=C(Nc1ccc2c(c1)OCO2)Nc1ccccc1F	n	n	n	n	n	n	x	x	x	x	x
COc1cc(/C=N/Nc2nncn2N)ccc1OCc1c(C)no[n+]1[O-]	82	n	n	n	n	51	n	n	63	n	n
CC1(C)S[C@@H]2[C@H](NC(=O)[C@H](N)c3ccc(O)cc3)C(=O)N2[C@H]1C(=O)O	n	n	n	n	n	n	x	x	x	x	x
O=C(CCN1N=C(c2ccccc2)CCC1=O)NC1CCCCC1	n	x	x	x	x	x	x	x	x	x	x
COc1ccc(-c2nc3ccccc3c(=O)n2NC(=S)N(C)C)cc1	80	n	52	n	n	36	33	n	n	x	x	A3G conf=64;UDG ctr A3G=n
COc1ccc(C2CC(c3ccccc3)=NN2C(=S)Nc2ccccc2)cc1 (stereo not given)	n	n	n	n	n	n	x	x	x	x	x
S=C(c1ccc(Br)cc1)N1CCN(Cc2ccccc2)CC1	60	n	40	n	n	42	n	n	n	x	x	A3G conf=n
O=C(c1cccc(S(=O)(=O)N2CCc3ccccc3C2)c1)N1CCN(c2ccc(O)cc2)CC1	66	n	n	n	n	36	n	n	n	x	x
Oc1ccc(/C=N/N2CCCCC2)c(O)c1O	118	n	n	n	n	48	n	n	92	98	96
COc1cc(/C=C2\CC/C(=C\c3cc(OC)c(O)c(OC)c3)C2=O)cc(OC)c1O	63	n	n	n	n	51	48	n	67	n	n
COc1ccc(OC)c(C(=O)c2ccccc2)c1	n	n	n	n	n	n	x	x	x	x	x
COc1ccc(C(=O)O)cc1NCc1cccnc1	n	n	n	n	n	n	x	x	x	x	x
c1cc2c(cc1NC1CCCCCC1)OCO2	62	n	n	n	n	53	n	n	61	n	n
Cc1cc(C)c2c(=O)n(CC(=O)N3CCC(N4CCCCC4)CC3)sc2n1	80	n	49	n	n	43	n	n	63	n	n	A3G conf=82;UDG ctr A3G=n
COc1ccc(-c2ccc(C#N)c(SCC(=O)OCc3ccccc3)n2)cc1OC	n	n	n	n	n	n	x	x	x	x	x
COc1cc(C2Nc3ccc4ncccc4c3C3=C2C(=O)CCC3)cc(OC)c1O (stereo not given)	69	n	n	n	n	43	n	n	n	x	x
C(=Cc1c[nH]c2ccccc12)c1ccc2ccccc2n1	n	n	x	x	x	x	x	x	x	x	x
CCCCn1c(-c2nonc2NC(=O)c2ccccc2Cl)nc2ccccc21	n	n	x	x	x	x	x	x	x	x	x
Oc1ccc(NCc2ccc(OCc3ccccc3)cc2)cc1	66	n	x	n	x	46	n	n	n	x	x
CC1(c2ccc([N+](=O)[O-])cc2)Nc2ccccc2S1 (stereo not given)	72	n	n	n	n	35	n	n	n	x	x
CC(C)C(c1nnnn1Cc1ccc(F)cc1)N1CCN(c2ccc(O)cc2)CC1 (stereo not given)	64	n	n	n	n	32	n	n	n	x	x
CC1C(=O)Nc2ccc(S(=O)(=O)N3CCc4ccccc4C3)cc2NC1=O (stereo not given)	n	n	n	n	n	n	x	x	x	x	x

Compound activity: PubChem, several laboratories
